Measurements of several laboratories.
Protocols differ between the studies behind these lines.
Cell line: A549
Observed: cell growth or viability

| SMILES | test | conditions | measurement | result |
| --- | --- | --- | --- | --- |
| COc1ccc(S(=O)(=O)ON=C2C=C(C)C(=O)C(C)=C2)cc1 | – | – | CC50 | > 30 µM |
| C=C(C)[C@H](CC=C(C)C)Cc1c(O)cc(O)c2c1O[C@H](c1ccc(O)cc1O)CC2=O | MTT | 48 h | IC50 | 18.1 µM |
| O=C(O)CCCCC#CCCCCCCCCCc1ccccc1 | MTS | 24 h | IC50 | 18 µM |
| C=C(C)[C@H](CC=C(C)C)Cc1c(O)cc(O)c2c1O[C@H](c1ccccc1O)CC2=O | MTT | 48 h | IC50 | 36.1 µM |
| O=C1OC2(c3ccc(O)cc3Oc3cc(O)ccc32)c2ccc(NC(=S)NCCS)cc21 | CCK-8 | 48 h | CC50 | > 200 µM |
| CCCCCCCCCCCCCCCC(=O)O | MTS | 24 h | IC50 | 145 µM |
| CCOC(=O)C1CCN(C(=O)c2ccc(N(CC)Cc3cnc4nc(N)nc(N)c4n3)cc2)CC1 | ATP luminescence | – | GI50 | 4.38 µM |
| CC(C)=CCc1c(O)c(CC=C(C)C)c2occ(-c3ccc(O)cc3)c(=O)c2c1O | MTT | 100 µg/mL | viability | 121% |
| O=C(O)c1ccc2c(c1)C(=O)OC21c2ccc(O)cc2Oc2cc(O)ccc21 | CCK-8 | 48 h | CC50 | > 200 µM |
| COc1cccc2c1C(=O)c1c(O)c3c(c(O)c1C2=O)C[C@@](O)(C(=O)CO)C[C@@H]3O[C@H]1C[C@H](N)[C@H](O)[C@H](C)O1 | MTT | 48 h | IC50 | 1.4 µM |
| Nc1nc(N)c2nc(CNc3cccc4ccccc34)cnc2n1 | ATP luminescence | – | GI50 | 1.29 µM |
| O=C1OC2(c3ccccc31)c1ccc(O)c(I)c1Oc1c2ccc(O)c1I | CCK-8 | 48 h | CC50 | > 200 µM |
| CCN(Cc1cnc2nc(N)nc(N)c2n1)c1ccc(C(=O)c2ccccc2)cc1 | ATP luminescence | – | GI50 | 0.23 µM |
| CC(=O)O[C@H]1C(=O)[C@@]2(C)[C@H]([C@H](OC(=O)c3ccccc3)[C@]3(O)C[C@H](OC(=O)[C@H](O)[C@@H](NC(=O)c4ccccc4)c4ccccc4)C(C)=C1C3(C)C)[C@]1(OC(C)=O)CO[C@@H]1C[C@@H]2O | MTT | 48 h | IC50 | 0.45 µM |
| O=C1OC2(c3ccccc31)c1ccc(O)c(Br)c1Oc1c2ccc(O)c1Br | CCK-8 | 48 h | CC50 | > 200 µM |
